Assay outcomes from PubChem BioAssay.
Rows were chosen to be rich in hits. Some 4% of all compounds tested hit in one or more screens of this group.
Exocytosis inh: lytic granule exocytosis inhibition | TALL-104 LAMP-1 surface exposure, flow cytometry; cells stimulated with thapsigargin and PMA | inhibition, % at 10 µM | 360,000 compounds, 0.66% hits | AID 651702;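 active = inhibition above about 55%, limit read from the data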
Mdm2-MdmX inh: disrupts the human Mdm2-MdmX interaction; O15151+Q00987; SaOS-2 split-luciferase Mdm2/MdmX complementation, luminescence; inhibition, % at 8 µM; 330,000 compounds, 3% hits;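 active = inhibition of at least 50% at 8 µM in the primary screen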
ABHD5 PLIN5 PPI: inhibitors of human ABHD5-perilipin-5 interaction; Q00G26+Q8WTS1; Split G. princeps luciferase complementation, luminescence, 4 h; inhibition, % at 4 µM; 360,000 compounds, 0.78% hits; AID 602281;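 active = inhibition above the mean inhibition across every tested compound plus 3 SD, cut at about 22% in these data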;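 note: 0% = DMSO only wells and the 100% control is not disclosed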
CHOP UPR activ: activators of apoptotic arm of unfolded protein response (CHOP) | CHO-CHOP luciferase reporter, UPR activation, luminescence; percent of tunicamycin response over DMSO baseline | AID 449763 | activation, % at 10 µM | 330,000 compounds, 0.34% hits;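 active = at 10 µM dose, activation of 40% or more, normalized to positive control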;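 note: 100% = tunicamycin at 10 µg/mL and 0% = DMSO alone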
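assay system = CHO CHOP reporter cells | amount = 500 CHO-CHOP cells per well | buffer or medium = F12 with 10% FBS | incubation = 16-18 h cell attachment, then 6 h compound exposure, 37 °C | detection = luminescence read with Steady-Glo | read-out = percent activation relative to tunicamycin control | controls = tunicamycin high control, DMSO low control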
XBP1 UPR activ: adaptive UPR (XBP1) activation; 330,000 compounds, 0.33% hits; CHO-XBP1 luciferase reporter, IRE1-XBP1 UPR activation, luminescence; percent of tunicamycin response, DMSO as zero; AID 463104; activation, % at 20 µM;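 active = versus positive control, 20 µM dose yields 30% or more activation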;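 note: 100% = tunicamycin at 10 µg/mL and 0% = DMSO only wells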
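Material: CHO cell line with stable XBP1 luciferase reporter; schedule: 16-18 h cell attachment at 37 °C, then 6 h compound exposure; signal: glow luminescence from Steady-Glo reagent; medium: serum-containing F12 medium, 10% FBS; benchmarks: tunicamycin 10 µg/mL and vehicle-only wells; read-out: percent activation relative to tunicamycin reference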
Mdm2 MdmX conf: confirmation of human Mdm2/MdmX interaction inhibitors; AID 489028; shares compounds with Mdm2-MdmX inh; Mdm2-MdmX binding, luminescent assay; inhibition, % at 8 µM; 10,000 compounds, 55% hits; in the data active = inhibition above about 40%
Full FLuc ctr: inhibits full-length luciferase, flagging false Mdm2/MdmX hits; shares compounds with Mdm2-MdmX inh; SaOS-2 full-length luciferase counterscreen, luminescence; inhibition, % at 8 µM; 6,200 compounds, 77% hits;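 active = mean inhibition at 8 µM reaching about 37%, which flags the compound as non-specific, limit read from the data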;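 note: p53-null SaOS-2 cells with luciferase driven by a doxycycline-inducible promoter; compound on cells about two nights before reading with doxycycline added after day one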
An asterisk follows results filed as active.

CCCN1CCN(C2CCCCC2NS(=O)(=O)c2ccc(Cl)cc2)CC1 (configuration not stated) was read as Exocytosis inh -1, Mdm2-MdmX inh 16, ABHD5 PLIN5 PPI 3, CHOP UPR activ 1 and XBP1 UPR activ 5.
Screening Cn1c(CN2CCCC2)nc2cc(NC(=O)c3cccs3)ccc21 returned Exocytosis inh 9, Mdm2-MdmX inh -35, ABHD5 PLIN5 PPI 2, CHOP UPR activ 1 and XBP1 UPR activ 1.
`O=C(CCc1nnc2ccc(N3CCCCC3)nn12)NCc1ccco1` gave Exocytosis inh -4, Mdm2-MdmX inh 5, ABHD5 PLIN5 PPI 1, CHOP UPR activ 1 and XBP1 UPR activ 0.
COc1ccccc1S(=O)(=O)Cc1ccc(C(=O)N2CCN(c3ccccc3)CC2)o1 was read as Exocytosis inh 1, Mdm2-MdmX inh 0, ABHD5 PLIN5 PPI -5, CHOP UPR activ -1 and XBP1 UPR activ 0.
`CC1CCCC(NC(=S)Nc2ccc(SC(F)F)cc2)C1C` (configuration not stated) gave Exocytosis inh 0, Mdm2-MdmX inh 90*, ABHD5 PLIN5 PPI -19, CHOP UPR activ -3, XBP1 UPR activ 4 and Mdm2 MdmX conf 9.
`COc1ccc(OC)c(S(=O)(=O)Nc2cccc(C(C)=O)c2)c1` gave Exocytosis inh -2, Mdm2-MdmX inh -11, ABHD5 PLIN5 PPI 2, CHOP UPR activ 0 and XBP1 UPR activ 2.
Screening C[C@]12c3[nH]c4cc(-c5ccco5)ccc4c3CCN1C(=O)[C@@H](CC(=O)NCc1cccc(C(F)(F)F)c1)C[C@@H]2C(=O)N1CCOCC1 returned Exocytosis inh 24, Mdm2-MdmX inh 37, ABHD5 PLIN5 PPI 12, CHOP UPR activ 6 and XBP1 UPR activ 2.
For COCCn1c(C)cc(C2=NNC(=NC3CC3)SC2)c1C the results were Exocytosis inh -4, Mdm2-MdmX inh 95*, ABHD5 PLIN5 PPI -9, CHOP UPR activ -10, XBP1 UPR activ -7, Mdm2 MdmX conf 94* and Full FLuc ctr 53*.
Screening Cc1cc(C)c(C(=O)/C=C/c2cccs2)c(=O)[nH]1 returned Exocytosis inh 3, Mdm2-MdmX inh 23, ABHD5 PLIN5 PPI -1, CHOP UPR activ 2 and XBP1 UPR activ -2.
Oc1ccccc1-c1nc(NCc2ccccc2)c2ccccc2n1 was read as Exocytosis inh -11, Mdm2-MdmX inh 56*, ABHD5 PLIN5 PPI 8, CHOP UPR activ 0, XBP1 UPR activ -2 and Mdm2 MdmX conf 33.
`O=C(Nc1cccc(O)c1)c1cc(-c2ccc3c(c2)OCO3)on1` gave Exocytosis inh 6, Mdm2-MdmX inh 40, ABHD5 PLIN5 PPI 9, CHOP UPR activ -7 and XBP1 UPR activ -14.
Cc1ccc2cccc(NC(=S)NC(=O)c3ccccc3)c2n1 was read as Exocytosis inh 4, Mdm2-MdmX inh -1, ABHD5 PLIN5 PPI 4, CHOP UPR activ 2 and XBP1 UPR activ 1.
`CCOc1ccc(-c2c(C(=O)N/N=C(\C)c3cccnc3)nnn2-c2nonc2N)cc1` gave Exocytosis inh 26, Mdm2-MdmX inh 64*, ABHD5 PLIN5 PPI 9, CHOP UPR activ 3, XBP1 UPR activ 0 and Mdm2 MdmX conf 4.
COC(=O)c1c(C(=O)OC)c2oc3ccccc3n2c1Cl was read as Exocytosis inh -3, Mdm2-MdmX inh 5, ABHD5 PLIN5 PPI 8, CHOP UPR activ -3 and XBP1 UPR activ 7.
N#CC1=C(N)Oc2cc(N)ccc2C1c1cccc(F)c1 (configuration not stated) was read as Exocytosis inh -1, Mdm2-MdmX inh 54*, ABHD5 PLIN5 PPI -6, CHOP UPR activ -1, XBP1 UPR activ -4, Mdm2 MdmX conf 44* and Full FLuc ctr 65*.
Screening O=C(NNC1=C(C(=O)C(F)(F)F)CCC1)c1ccc(Cl)cc1 returned Exocytosis inh 2, Mdm2-MdmX inh 52*, ABHD5 PLIN5 PPI 1, CHOP UPR activ -1, XBP1 UPR activ 5, Mdm2 MdmX conf 55* and Full FLuc ctr 76*.
